Measles CPE: protection of cells from measles virus | Measles virus-infected cells, CPE protection, absorbance | protection (pct of control), % at 4 µM | hit rate 1.5% among 140,000 | AID 841; in the data active means protection mostly above about 24%, no sharp cut-off; inactive means mostly below about 26%
Yeast growth inh: chemicals that inhibit yeast BB579 growth in restrictive medium (lifespan-shortening candidates); S. cerevisiae BB579 growth, OD615, 48 h; inhibition, % at 10 µM; hit rate 0.51% among 140,000; AID 804;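 active means inhibition above a set limit, 3 SD over the mean compound inhibition, cut at about 44% in these data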
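System: Saccharomyces cerevisiae DeaD strain BB579, replicative lifespan model yeast. Buffer or medium: restrictive glucose-based CSMM-D medium. Doses: one dose, 10 µM compound with 0.25% DMSO. Timing: 4 h preincubation and 48 h exposure at 30 °C. Detection: turbidity as optical density at 615 nm. Benchmarks: amphotericin B 10 µg/mL, positive.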
RAM inhibit: yeast RAM network inhibition | S. cerevisiae dse1pr::URA3 reporter, 5-FOA growth OD615, 2 d; analog-sensitive cbk1-as2 kinase mutant strain | inhibition, % at 50 µM | hit rate 1.8% among 190,000 | AID 868;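 active means inhibition above a set limit, 3 SD over mean compound inhibition, cut at about 8.4% in these data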;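 further: inhibition rescues growth on 5-FOA so higher OD means more RAM inhibition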
Yeast lifespan up: extends the lifespan of yeast; inhibition of the nicotinamide effect, % at 10 µM; AID 775; S. cerevisiae growth with nicotinamide, OD615; deaD strain in restrictive glucose medium; hit rate 0.68% among 130,000;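 active means inhibition above a set limit, placed 3 SD over the median of all compounds, cut at about 26% in these data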
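Material: Modified budding yeast, DeaD strain | Medium: Restrictive glucose medium | Probe or stimulus: 1.5 mM nicotinamide | Dosing: Single dose 10 µM compound, 0.25% DMSO | Times: 48 h at 30 °C | Technique: OD615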
RAM 5-FOA: restores 5-FOA growth of efflux-deficient yeast. max inhibition, %. shares compounds with RAM inhibit. 1,200 tested, under 10 active. S. cerevisiae efflux-deficient reporter strain, 5-FOA growth OD615, 2 days. AID 1305; call rule not given here
Each line names hits and unclear results; the compound was inactive in the other large screens (follow-up assays come after a bar, where shown). A selection: hits, their analogues and other compounds. The true share with any hit is near 3.8%.

Cc1c(N=C2SC(CC(=O)Nc3ccccc3)C(=O)N2CCN2CCOCC2)c(=O)n(-c2ccccc2)n1C (stereo not drawn)	none (no result: Measles CPE, Yeast growth inh, Yeast lifespan up)
CCCCN(CCCC)S(=O)(=O)c1ccc(NS(=O)(=O)c2ccc(NC(C)=O)cc2)cc1	RAM inhibit 17.0 | RAM 5-FOA inactive
CCN(CC)C(=O)c1ccccc1NC(=O)CN1C(=O)c2ccccc2C1=O	none (no result: Measles CPE, Yeast growth inh, Yeast lifespan up)
CCCCC1S/C(=N/N=C/c2ccc(OC)cc2)N(Cc2ccc(OC)cc2)C1=O (stereo not drawn)	RAM inhibit 14 | RAM 5-FOA inactive
COCCNC(=S)N/N=C1\CC(C)CC(C)(C)C1 (stereo not drawn)	none (no result: Measles CPE, Yeast growth inh, Yeast lifespan up)
CCOc1ccc(/C=C2/SC(=S)N(C(C(=O)O)c3ccccc3)C2=O)cc1OCC (stereo not drawn)	RAM inhibit 13 (no result: Measles CPE, Yeast growth inh, Yeast lifespan up) | RAM 5-FOA inactive
CC(C)N(Cc1nc(-c2ccc(Cl)cc2)no1)C(=O)/C=C/c1ccccc1	RAM inhibit 11.7 | RAM 5-FOA inactive
COc1ccc(Cc2nc(C(=O)Nc3ccc(F)cc3)cs2)cc1	RAM inhibit 15.9 | RAM 5-FOA inactive
O=C(CSc1nnc(Cc2cccs2)n1Cc1ccco1)Nc1cc(Cl)cc(Cl)c1	RAM inhibit 11.5 | RAM 5-FOA inactive
Cc1cc(C(=O)CCl)c(C)n1CCc1ccc(Cl)cc1	RAM inhibit 13 (no result: Measles CPE, Yeast growth inh, Yeast lifespan up) | RAM 5-FOA inactive
Cc1c(N=C2N=C(NC(=O)c3ccc(F)cc3)c3ccccc32)c(=O)n(-c2ccccc2)n1C	none (no result: Measles CPE, Yeast growth inh, Yeast lifespan up)
CC1(C)CC(=O)C2=C(C1)OC1OC(=O)CC21C (stereo not drawn)	none (no result: Measles CPE, Yeast growth inh, Yeast lifespan up)
O=[N+]([O-])c1ccc(-c2nnc(-c3ccccc3)c(NCCCO)n2)cc1	RAM inhibit 13 | RAM 5-FOA inactive
CS(=O)(=O)CCC(C(=O)OCc1ccc(Cl)cc1)N1C(=O)c2ccccc2C1=O (stereo not drawn)	none
CCCCCc1c2c(cc(O)c1C(=O)O)OC(=O)c1c(cc(OC)cc1C(=O)CCCC)O2	RAM inhibit 13 (no result: Measles CPE, Yeast growth inh, Yeast lifespan up) | RAM 5-FOA inactive
COc1ccc(NC(=O)CSc2nc3sc(C)c(C)c3c(=O)n2Cc2ccco2)cc1	none
CCn1c(O)c(C2=c3ccccc3=NC2=O)c2cc(Br)ccc21	none (no result: Measles CPE, Yeast growth inh, Yeast lifespan up)
CN(C)c1ccc(N=Nc2ccccc2C(=O)OCC(=O)NCC2CCCCC2)cc1	RAM inhibit 24.7 | RAM 5-FOA inactive
CCC(C)[C@H](N)c1cn([C@@H](Cc2cc3ccccc3[nH]2)C(=O)N2CCNCC2)nn1 (stereo partly drawn)	none (no result: Measles CPE, Yeast growth inh, Yeast lifespan up)
Cc1cc(Cl)ccc1OC(C)C(=O)NCCCn1ccnc1 (stereo not drawn)	none (no result: Measles CPE, Yeast growth inh, Yeast lifespan up)
O=C(NCCc1ccccc1)C1CCC(CNc2nc(=S)[nH]c3ccccc23)CC1 (stereo not drawn)	none (no result: Measles CPE, Yeast growth inh, Yeast lifespan up)
CCc1oc2ccccc2c1C(=O)c1cc(Br)c(O)c(Br)c1	Yeast growth inh 82.0, RAM inhibit 15.6 | RAM 5-FOA inactive
O=c1c(/C=N/N2CCOCC2)c(C(F)(F)F)[nH]n1-c1ccccc1	none (no result: Measles CPE, Yeast growth inh, Yeast lifespan up)
COc1ccc(-c2ccc(-c3noc(C(C)C)n3)c(OC)n2)cc1	RAM inhibit 15.0 | RAM 5-FOA inactive
CCOc1ccc(NC(=O)N2CCC(c3nc4ccccc4[nH]3)CC2)cc1	none (no result: Measles CPE, Yeast growth inh, Yeast lifespan up)
CCCCn1c(SCC(=O)Nc2nccs2)nc2ccccc2c1=O	none
CC(C)CNC(=S)N1CCC(C(=O)c2ccc3c(c2)OCCO3)CC1	none (no result: Measles CPE, Yeast growth inh, Yeast lifespan up)
CN(c1ccc(C(=O)NCCSCc2c(F)cccc2Cl)cc1)S(C)(=O)=O	none (no result: Measles CPE, Yeast growth inh, Yeast lifespan up)
O=C(CN(c1cccc([N+](=O)[O-])c1)S(=O)(=O)c1ccccc1)NCc1ccccc1	none
COc1ccc(C(=O)/C=C/Nc2ccc(S(=O)(=O)Nc3ncccn3)cc2)cc1	RAM inhibit 11.6 | RAM 5-FOA inactive
COC(=O)c1nn(-c2ccccc2)c(Cl)c1/C=N/OCc1ccc(Cl)cc1Cl	RAM inhibit 16.8 | RAM 5-FOA inactive
CCOCC(=O)Nc1cc(Cl)ccc1C	none (no result: Measles CPE, Yeast growth inh, Yeast lifespan up)
O=C(OCC#CCSc1nnc(-c2cccc3ccccc23)o1)c1ccco1	RAM inhibit 17.2 | RAM 5-FOA inactive
CCCCN(CCCC)S(=O)(=O)c1ccc(NC(=O)c2cccs2)cc1	RAM inhibit 16 | RAM 5-FOA inactive
O=C(O)CNC(=O)CC1S/C(=N/N=C2/NC(=O)CS2)NC1=O (stereo not drawn)	none (no result: Measles CPE, Yeast growth inh, Yeast lifespan up)
O=C(COC(=O)CCN1C(=O)/C(=C\C=C\c2ccccc2)SC1=S)Nc1ccc(Br)cc1	RAM inhibit 16 (no result: Measles CPE, Yeast growth inh, Yeast lifespan up) | RAM 5-FOA inactive
CCOC(=O)C1=C(CSc2nc(-c3ccccc3)ccc2C#N)OC(N)=C(C#N)C1c1ccc(OC)cc1 (stereo not drawn)	RAM inhibit 19 | RAM 5-FOA inactive
COc1ccc2c(c1)C(C)CC(C)(C)N2C(=O)CSc1nc2ccccc2s1 (stereo not drawn)	RAM inhibit 13.3 | RAM 5-FOA inactive
CC(CCc1ccco1)NC(=O)c1cccc2c1C(=O)N(C1CCCCC1)C2 (stereo not drawn)	RAM inhibit 12.0 (no result: Measles CPE, Yeast growth inh, Yeast lifespan up) | RAM 5-FOA inactive
CCOC(=O)c1cnn(-c2ccccc2)c1-n1cccc1C(=O)C(=O)N(CC)CC	none (no result: Measles CPE, Yeast growth inh, Yeast lifespan up)
CCN(CC)S(=O)(=O)c1ccc(OC)c(NC(=O)CSc2cc(C)ccc2C)c1	RAM inhibit 15 | RAM 5-FOA inactive
O=C(Nc1nc2ccccc2n1CCN1CCOCC1)c1cn(-c2ccccc2)nc1-c1ccccc1	RAM inhibit 18, Yeast lifespan up 173 | RAM 5-FOA inactive
O=C(Nc1cc(C(F)(F)F)ccc1Cl)C(Sc1nnc(-c2cccs2)o1)c1ccccc1 (stereo not drawn)	none
O=C(CC1C(=O)NCCN1Cc1cccc(Oc2ccccc2)c1)NCCCn1cccn1 (stereo not drawn)	none (no result: Measles CPE, Yeast growth inh, Yeast lifespan up)
Cc1noc(C)c1COc1cccc(C(=O)Nc2ccc(OCc3ccccc3)cc2)c1	RAM inhibit 12 | RAM 5-FOA inactive
Cc1cccc(CSc2nnc(N)n2-c2ccccc2)c1	none (no result: Yeast lifespan up)
Cc1ccc(NN=C2c3ccccc3-c3ccccc32)cc1	RAM inhibit 14.9 | RAM 5-FOA inactive
COC(=O)c1sccc1-c1ccc(/C=N/OCc2c(Cl)cccc2Cl)o1	RAM inhibit 18 | RAM 5-FOA inactive
COc1ccc(CNC(=O)c2csc(Cc3ccc(OC)cc3)n2)cc1	none
COCCn1c(Cc2cccn2C)nnc1SCC(=O)NCc1ccc2c(c1)OCO2	none (no result: Measles CPE, Yeast growth inh, Yeast lifespan up)
O=C1CC(N2CCN(c3ccc(F)cc3)CC2)C(=O)N1c1ccc2c(c1)OCO2 (stereo not drawn)	none (no result: Measles CPE, Yeast growth inh, Yeast lifespan up)
COc1ccc(N(C)S(=O)(=O)c2cccc(C(=O)OCC(=O)Nc3sc4c(c3C#N)CCCCC4)c2)cc1	RAM inhibit 11 | RAM 5-FOA inactive
COc1ccccc1N(CC(O)COc1c(C)cc(C)cc1C)S(=O)(=O)c1ccccc1 (stereo not drawn)	RAM inhibit 11.8 | RAM 5-FOA inactive
COC(=O)c1cc(=O)n(CCc2ccccc2)c(=Nc2ccc(F)cc2)s1	RAM inhibit 11.5 | RAM 5-FOA inactive
CCCCN1C(=O)/C(=C/C=C2/CC(C)(C)CN2C)SC1=S	RAM inhibit 11.9 | RAM 5-FOA inactive
Cc1ccc(C(=O)c2cc3ccccc3o2)cc1C	RAM inhibit 15 | RAM 5-FOA inactive
S=c1cnc2ccccc2[nH]1	none (no result: Measles CPE, Yeast growth inh, Yeast lifespan up)
CCN(CC)S(=O)(=O)c1ccc(OC)c(NC(=O)Cc2cccs2)c1	none (no result: Measles CPE, Yeast growth inh, Yeast lifespan up)
COc1cc(NC(=O)c2ccc3c(c2)OCO3)c2ncccc2c1	RAM inhibit 12 | RAM 5-FOA inactive
Cc1cc(C)nc(NS(=O)(=O)c2ccc(NC(=O)c3cccs3)cc2)n1	none
